Test system: serine hydrolases in the HeLa cell membrane protein fraction
Assay: ABPP-SILAC identification of serine hydrolase targets in cells
Format: cell-based
Conditions: 20 μM, 4 h, FP-biotin probe
Method in brief: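 Intact HeLa cells were cultured with test compound at 20 μM or DMSO control for 4 h. Membrane proteins were then isolated and labelled with FP-biotin probe for ABPP-SILAC. The read-out is the light/heavy ratio per serine hydrolase: 1 means no inhibition and 0 means complete inhibition. Two independent replicates were run.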

SMILES	selectivity/sensitivity profile against serine hydrolases
O=C(N1CCCCC1)n1cccn1 [compound 10]	more selective nature
N#Cc1cnn(C(=O)N2CCCCC2)c1 [compound 12]	more sensitive nature

— article PMC4130767 (Bioorganic & medicinal chemistry letters, 2014)
